Published values pooled from the literature.
Lines come from different studies, so protocols differ.

| SMILES | tested on | test | system | conditions | measurement | result |
| --- | --- | --- | --- | --- | --- | --- |
| CC(=O)N(C)[C@H]1CCN(C(=O)c2cnc3c(c2)C[C@](C)(c2ccc(F)cc2)N3)C1 | – | – | male human, plasma | oral, 30 mg, multiple doses, once daily, steady state | AUC(0-t) | 3.63 µM·h |
| CC(C)n1c(C2CCNCC2)nc2c([N+](=O)[O-])c(Br)c(Br)cc21 | – | – | human, plasma | oral, 100 mg, patients | AUC(0-t) | 952 ng·h/mL |
| O=C(O)COc1cccc(-c2nc(Nc3ccc4[nH]ncc4c3)c3ccccc3n2)c1 | Organic anion transporter 3 (SLC22A8, Homo sapiens, UniProt Q8TCC7) | transporter uptake, inhibitor, radiometric | – | – | IC50 | 15.9 µM |
| COc1ccc(F)cc1C(=O)NCc1ccc(-c2nn([C@@H](C)C(F)(F)F)c(N)c2C(N)=O)cc1 | – | – | male human, plasma | oral, 200 mg, single dose | AUC(0-inf) | 105000 ng·h/mL |
| O=C(COc1ccc(Cl)cc1)NC12CC(c3nnc([C@H]4C[C@@H](OC(F)(F)F)C4)o3)(C1)C2 | – | – | human, plasma | oral, 260 mg, multiple doses, once daily, steady state, healthy volunteers | AUC | 296 µM·h |
| CC(C)C[C@H](NC(=O)[C@H](Cc1ccccc1)NC(=O)c1cnccn1)B(O)O | CHP-212 | cell growth or viability, SRB | – | 4.572 nM | viability | 102% |
| NCc1cc2c(cc1F)C(=O)N(C1CCC(=O)NC1=O)C2 (stereo not shown) | – | – | male cynomolgus monkey, plasma | oral, 0.3 mg/kg, 2 h | concentration | 1.07 ng/mL |
| CC(=O)O[C@H]1C(=O)[C@@]2(C)[C@H]([C@H](OC(=O)c3ccccc3)[C@]3(O)C[C@H](OC(=O)[C@H](O)[C@@H](NC(=O)c4ccccc4)c4ccccc4)C(C)=C1C3(C)C)[C@]1(OC(C)=O)CO[C@@H]1C[C@@H]2O | CHP-212 | cell growth or viability, SRB | – | 1.524 nM | viability | 89.8% |
| CNC(=O)c1cc(Oc2ccc(NC(=O)Nc3ccc(Cl)c(C(F)(F)F)c3)cc2)ccn1 | WISH | cell growth or viability, MTT | – | 3.125 µM, 24 h | viability | 86.2% |
| COc1ccc2c(c1)CN(C(=O)CCN1CCC(Cc3ccccc3)CC1)CC[S@@+]2[O-] | – | – | male human, plasma | intravenous, 0.01 mg/kg, healthy volunteers | AUC(0-t) | 45.2 ng·h/mL |
